From PMC3751212 (Clinical Drug Investigation, 2013)
Where two headings read alike, the source gives them in different places.

Tests used:
[1] = format: in vivo, human; conditions: for CL renal / AUC(0-inf) / Cmax / Tmax / AUC(0-t) / CL/F / Vd/F / half-life / k el: human, 20 mg; for CL renal: plasma and urine, CLR; for AUC(0-inf) / Cmax / Tmax / AUC(0-t) / CL/F / Vd/F / half-life / k el: plasma; for AUC(0-t): AUClast, fasted, n = 6; for CL/F: CLP/F; for Vd/F: Vz/F; for half-life: t½β; for k el: λz
How it was run: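 Single oral 20 mg tablet given fasted (8–10 h) to groups of six subjects stratified by iothalamate GFR (>80, 50–80, 30–50, ≤30 mL/min/1.73 m2). Heparinised blood was drawn pre-dose and 0.25–72 h post-dose; plasma was spun at 1,500×g, 4–8 °C, then frozen. AUClast used the trapezoidal rule, AUC∞ = AUClast + Clast/ke, and CLP/F = dose/AUC∞. Ratios to the healthy group came from ln-transformed ANOVA least-squares means with 90 % CI.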

[2] = Urine concentrations / urinary excretion of bilastine after a single oral dose; format: in vivo, human; conditions: for Urine concentrations of bilastine: mean ± SD
How it was run: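 Subjects were grouped by iothalamate GFR (n = 6 each) and received one fasted oral 20 mg tablet. Urine was pooled over 0–12, 12–24, 24–48 and 48–72 h post-dose and kept refrigerated during each interval. Total volume was measured per interval, and aliquots were stored at −20 °C. Ae is the total unchanged drug over the whole collection, and CLR = Ae/AUC over a defined period.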

Safety evaluations = format: in vivo, human
How it was run: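 Four groups (n = 6) were assigned by iothalamate GFR: >80, 50–80, 30–50 and ≤30 mL/min/1.73 m2. Each subject took one oral 20 mg tablet with 200 mL water after an 8–10 h fast. ECG (12-lead) was recorded pre-dose, 1 and 24 h, with QTcF and QTcB. Vital signs were taken daily. Hematology, biochemistry and urinalysis were done at screening, pre-dose and 72 h. AEs were coded by MedDRA 11.0, and results summarised descriptively.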

histamine H1 receptor = conditions: animal tissues with a high density of H1 receptors; cited from earlier work
[3] = test system: 30 other receptors (including muscarinic receptors); conditions: at a high concentration; cited from earlier work
[4] = test system: histamine receptor subtypes H2, H3, and H4; conditions: at a high concentration; cited from earlier work
[5] = test system: human breast cancer resistance protein (BCRP); conditions: cited from earlier work
[6] = test system: organic anion transporter 1 (OAT1); conditions: cited from earlier work
[7] = test system: organic anion transporter 3 (OAT3); conditions: cited from earlier work
[8] = test system: organic cation transporter 2 (OCT2); conditions: cited from earlier work
[9] = single 80 mg oral dose; 95 % CI 3,174.7–6278.4; cited from earlier work
[10] = compared among the renal impairment groups; cited from earlier work
[11] = doses up to 40 mg; cited from earlier work
[12] = cited from earlier work
[13] = group 2: mild vs group 1: healthy
[14] = group 3: moderate vs group 1: healthy
[15] = group 4: severe vs group 1: healthy
[16] = po, Group 1: healthy, single oral 20 mg, mean ± SD
[17] = po, Group 2: mild, single oral 20 mg, mean ± SD
[18] = po, Group 3: moderate, single oral 20 mg, mean ± SD
[19] = po, Group 4: severe, single oral 20 mg, mean ± SD
[20] = oral, geometric LS mean, Test group 2: mild, ANOVA
[21] = oral, geometric LS mean, Test group 4: severe, ANOVA

Q: Which Clast ([1]; Group 1: healthy, single oral 20 mg, mean ± SD) does the source give for CCOCCn1c(C2CCN(CCc3ccc(C(C)(C)C(=O)O)cc3)CC2)nc2ccccc21 [bilastine, 2-[4-(2-(4-(1-(2-ethoxyethyl)-1H-benzimidazol-2-yl)piperidin-1-yl)ethyl)phenyl]-2-methylpropionic acid] here?
A: 0.3 ± 0.1 ng/mL

Q: What about the Clast ([1]; Group 2: mild, single oral 20 mg, mean ± SD) of the same compound?
A: 0.8 ± 0.3 ng/mL

Q: What about the Clast ([1]; Group 3: moderate, single oral 20 mg, mean ± SD) of the same compound?
A: 0.4 ± 0.1 ng/mL

Q: What about the Clast ([1]; Group 4: severe, single oral 20 mg, mean ± SD) of the same compound?
A: 1.5 ± 1.1 ng/mL

Q: What about the “amount in the plasma after 24 h relative to Cmax” value ([1]; all the groups, single oral 20 mg) of the same compound?
A: less than 5 % of the Cmax

Q: What about the “AUClast, geometric mean ratio” value [1, 13] of the same compound?
A: 1.34

Q: What about the “AUC∞, geometric mean ratio” value [1, 13] of the same compound?
A: 1.36

Q: What about the “Cmax, geometric mean ratio” value [1, 13] of the same compound?
A: 1.24

Q: And the “tmax, difference of median values” [1, 13]?
A: 0.00

Q: And the “AUClast, geometric mean ratio” value [1, 14]?
A: 1.94

Q: What about the “AUC∞, geometric mean ratio” value [1, 14] of the same compound?
A: 1.94

Q: And the “Cmax, geometric mean ratio” value [1, 14]?
A: 2.00

Q: What about the “tmax, difference of median values” [1, 14] of the same compound?
A: 0.75

Q: And the “AUClast, geometric mean ratio” value [1, 15]?
A: 2.11

Q: What about the “AUC∞, geometric mean ratio” value [1, 15] of the same compound?
A: 2.15

Q: What about the “Cmax, geometric mean ratio” value [1, 15] of the same compound?
A: 1.59

Q: And the “tmax, difference of median values” [1, 15]?
A: 0.00

Q: What about the CL renal [1, 16] of the same compound?
A: 145 mL/min

Q: What about the CL renal [1, 17] of the same compound?
A: 116 mL/min

Q: And the CL renal [1, 18]?
A: 91.5 mL/min

Q: And the CL renal [1, 19]?
A: 67.2 mL/min

Q: And the AUC(0-inf) [1, 20]?
A: 959 ng·h/mL

Q: And the AUC(0-inf) [1, 21]?
A: 1510 ng·h/mL

Q: And the Cmax [1, 20]?
A: 167 ng/mL

Q: What about the Cmax [1, 21] of the same compound?
A: 214 ng/mL

Q: And the Tmax ([1]; oral, median, Reference (group 1: healthy))?
A: 1.5 h

Q: What about the Tmax ([1]; oral, median, Test group 2: mild) of the same compound?
A: 1.5 h

Q: And the Tmax ([1]; oral, median, Test group 3: moderate)?
A: 2.25 h

Q: And the Tmax ([1]; oral, median, Test group 4: severe)?
A: 1.5 h

Q: And the AUC(0-t) ([1]; po, Group 1: healthy (GFR >80), single oral 20 mg, mean ± SD)?
A: 733 ± 260 ng·h/mL

Q: What about the AUC(0-t) ([1]; po, Group 2: mild renal insufficiency (GFR 50–80), single oral 20 mg, mean ± SD) of the same compound?
A: 947 ± 148 ng·h/mL

Q: What about the AUC(0-t) ([1]; po, Group 3: moderate renal insufficiency (GFR 30–50), single oral 20 mg, mean ± SD) of the same compound?
A: 1380 ng·h/mL

Q: And the AUC(0-t) ([1]; po, Group 4: severe renal insufficiency (GFR ≤30), single oral 20 mg, mean ± SD)?
A: 1650 ng·h/mL

Q: And the AUC(0-inf) [1, 16]?
A: 737 ± 261 ng·h/mL

Q: And the AUC(0-inf) [1, 17]?
A: 967 ± 140 ng·h/mL

Q: What about the AUC(0-inf) [1, 18] of the same compound?
A: 1380 ng·h/mL

Q: What about the AUC(0-inf) [1, 19] of the same compound?
A: 1710 ng·h/mL

Q: What about the CL/F [1, 16] of the same compound?
A: 495 mL/min

Q: And the CL/F [1, 17]?
A: 351 mL/min

Q: What about the CL/F [1, 18] of the same compound?
A: 248 mL/min

Q: What about the CL/F [1, 19] of the same compound?
A: 271 mL/min

Q: And the Cmax [1, 16]?
A: 144 ± 57.8 ng/mL

Q: And the Cmax [1, 17]?
A: 172 ± 45 ng/mL

Q: What about the Cmax [1, 18] of the same compound?
A: 271 ± 30.4 ng/mL

Q: And the Cmax [1, 19]?
A: 229 ± 81.8 ng/mL

Q: And the Vd/F [1, 16]?
A: 383 ± 122 L

Q: What about the Vd/F [1, 17] of the same compound?
A: 462 ± 244 L

Q: And the Vd/F [1, 18]?
A: 223 ± 55.7 L

Q: And the Vd/F [1, 19]?
A: 351 ± 193 L

Q: And the Tmax ([1]; po, Group 1: healthy, single oral 20 mg, median (range))?
A: 1.5 h

Q: And the Tmax ([1]; po, Group 2: mild, single oral 20 mg, median (range))?
A: 1.5 h

Q: What about the Tmax ([1]; po, Group 3: moderate, single oral 20 mg, median (range)) of the same compound?
A: 2.25 h

Q: And the Tmax ([1]; po, Group 4: severe, single oral 20 mg, median (range))?
A: 1.5 h

Q: What about the half-life [1, 16] of the same compound?
A: 556 ± 167 min

Q: And the half-life [1, 17]?
A: 905 ± 459 min

Q: And the half-life [1, 18]?
A: 628 ± 140 min

Q: What about the half-life [1, 19] of the same compound?
A: 1100 ± 683 min

Q: And the k el [1, 16]?
A: 2.21e-05 s⁻¹

Q: And the k el [1, 17]?
A: 1.65e-05 s⁻¹

Q: What about the k el [1, 18] of the same compound?
A: 1.92e-05 s⁻¹

Q: And the k el [1, 19]?
A: 1.39e-05 s⁻¹

Q: What about the “Urine concentrations of bilastine” value ([2]; 0–12 h, Group 1: healthy, single oral 20 mg) of the same compound?
A: 4,387.5 ± 3,358.4 ng/mL

Q: What about the “Urine concentrations of bilastine” value ([2]; 0–12 h, Group 2: mild) of the same compound?
A: 4,824.1 ± 2,073.0 ng/mL

Q: What about the “Urine concentrations of bilastine” value ([2]; 0–12 h, Group 3: moderate) of the same compound?
A: 7,184.3 ± 3,843.4 ng/mL

Q: And the “Urine concentrations of bilastine” value ([2]; 0–12 h, Group 4: severe)?
A: 3,469.8 ± 2,066.2 ng/mL

Q: And the “Urine concentrations of bilastine” value ([2]; 12–24 h, Group 1: healthy)?
A: 531.7 ± 342.0 ng/mL

Q: And the “Urine concentrations of bilastine” value ([2]; 12–24 h, Group 2: mild)?
A: 597.7 ± 159.2 ng/mL

Q: And the “Urine concentrations of bilastine” value ([2]; 12–24 h, Group 3: moderate)?
A: 472.9 ± 221.9 ng/mL

Q: What about the “Urine concentrations of bilastine” value ([2]; 12–24 h, Group 4: severe) of the same compound?
A: 813.0 ± 567.5 ng/mL

Q: And the “Urine concentrations of bilastine” value ([2]; 24–48 h, Group 1: healthy)?
A: 103.4 ± 38.6 ng/mL

Q: What about the “Urine concentrations of bilastine” value ([2]; 24–48 h, Group 2: mild) of the same compound?
A: 159.3 ± 43.3 ng/mL

Q: What about the “Urine concentrations of bilastine” value ([2]; 24–48 h, Group 3: moderate) of the same compound?
A: 126.7 ± 81.1 ng/mL

Q: And the “Urine concentrations of bilastine” value ([2]; 24–48 h, Group 4: severe)?
A: 260.4 ± 212.1 ng/mL

Q: What about the “Urine concentrations of bilastine” value ([2]; 48–72 h, Group 1: healthy) of the same compound?
A: 20.9 ± 10.0 ng/mL

Q: What about the “Urine concentrations of bilastine” value ([2]; 48–72 h, Group 2: mild) of the same compound?
A: 49.3 ± 40.7 ng/mL

Q: What about the “Urine concentrations of bilastine” value ([2]; 48–72 h, Group 3: moderate) of the same compound?
A: 30.3 ± 7.4 ng/mL

Q: What about the “Urine concentrations of bilastine” value ([2]; 48–72 h, Group 4: severe) of the same compound?
A: 97.8 ± 69.3 ng/mL

Q: What about the “time by which urinary excretion was essentially complete” value ([2]; single oral 20 mg, most excreted in the first 12 h) of the same compound?
A: up to 72 h

Q: And the tolerability (Safety evaluations; 20 mg oral dose, healthy and renally impaired subjects)?
A: well-tolerated

Q: And the “subjects with outlier ECG results” value (Safety evaluations; all 24 subjects, single oral 20 mg)?
A: 20.8%

Q: And the “subjects with outlier ECG results” value (Safety evaluations; each of the mild, moderate, and severe impairment groups)?
A: 16.7%

Q: What about the “subjects with outlier ECG results” value (Safety evaluations; healthy group) of the same compound?
A: 33.3%

Q: And the “mean blood glucose concentration” value (Safety evaluations; mildly impaired group, end of study, reference range 60–115 mg/dL)?
A: 120.8 mg/dL

Q: What about the “affinity for H1 receptors relative to cetirizine” value (histamine H1 receptor) of the same compound?
A: three times higher

Q: What about the “affinity for H1 receptors relative to fexofenadine” value (histamine H1 receptor) of the same compound?
A: five times higher

Q: What about the “affinity for 30 other receptors” value [3] of the same compound?
A: does not show affinity

Q: And the “affinity for histamine receptor subtypes H2, H3, and H4” value [4]?
A: does not show affinity

Q: What about the “substrate of BCRP” value [5] of the same compound?
A: not a substrate

Q: And the “substrate of OAT1” value [6]?
A: not a substrate

Q: And the “substrate of OAT3” value [7]?
A: not a substrate

Q: And the “substrate of OCT2” value [8]?
A: not a substrate

Q: And the “AUC∞, mean estimated exposure (safety margin)” value [9]?
A: 4,225.6 ng·h/mL

Q: What about the plasma protein binding [10] of the same compound?
A: comparable values were found among the renal impairment groups

Q: What about the “sedative or psychomotor effects” value [11] of the same compound?
A: No sedative or psychomotor effects were detected

Q: What about the metabolism [12] of the same compound?
A: not metabolized
